In ChEMBL document CHEMBL2434950 (Eur J Med Chem, 2013):
Converted amounts (≈) assume the structure as drawn.

Test system: not listed separately
Experiment: Non-competitive inhibition of glycosomal Trypanosoma cruzi SQS
Settings: not given

| Compound | IC50 | Ki |
| --- | --- | --- |
| N#CSCCOc1ccc(Oc2ccccc2)cc1 | 0.088 µM | 0.088 µM |

Test system: Toxoplasma gondii
Experiment: Antiparasitic activity against Toxoplasma gondii tachyzoites at 10 uM by fluorescence assay
Format: functional
Settings: not given

| Compound | Activity |
| --- | --- |
| c1cncc(Oc2ccc(OCCOC3CCCCO3)cc2)c1 (stereo not given) | 3.25% |

Test system: Toxoplasma gondii
Experiment: Antiparasitic activity against Toxoplasma gondii tachyzoites by fluorescence assay
Format: functional
Settings: read-out: ED50 (the source's name)
In short: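 Red fluorescent protein-expressing tachyzoites were filtered (3 µm) and needle-passed, then seeded at 4×10^4/well onto confluent hTERT monolayers in DMEM-HG with 1% FBS, 2 mM glutamine and 1 mM pyruvate, at 37 °C. Drugs were serially diluted in the same medium. Plates were read daily from the bottom (ex 544/em 590 nm). EC50 came from the fit I = Imax·C/(EC50 + C), Imax 100%. Three experiments, each in triplicate.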

| Compound | EC50 |
| --- | --- |
| COc1ccc(Oc2ccc(OCCSC#N)cc2)cc1 | 3.81 µM |
| N#CSCCOc1ccc(Oc2ccccc2)cc1 | 4.8 µM |
| O=C1C(O)=C([C@H]2CC[C@H](c3ccc(Cl)cc3)CC2)C(=O)c2ccccc21 [ATOVAQUONE] | 0.032 µM |
| N#CSCCOc1ccc(Oc2cccnc2)cc1 | 7.5 µM |
| COc1cccc(Oc2ccc(OCCSC#N)cc2)c1 | 6.7 µM |
| COc1ccc(Oc2cccc(OCCSC#N)c2)cc1 | 2.93 µM |
| N#CSCCOc1ccc(Oc2cccc([N+](=O)[O-])c2)cc1 | 2.03 µM |
| O=[N+]([O-])c1cccc(Oc2ccc(OCCOC3CCCCO3)cc2)c1 (stereo not given) | 3.28 µM |
| N#CSCCOc1cccc(Oc2ccccc2)c1 | 3.95 µM |

Test system: Trypanosoma cruzi
Experiment: Ratio of compound ED50 to WC-9 ED50 for Trypanosoma cruzi amastigotes after 3 days by fluorescence assay
Format: functional
Settings: not given

| Compound | Ratio ED50 |
| --- | --- |
| N#CSCCOc1ccc(Oc2cccc([N+](=O)[O-])c2)cc1 | 1.04 |

Test system: not listed separately
Experiment: Cytotoxicity against african green monkey Vero cells by Alamar blue assay
Format: cell-based
Settings: chlorocebus sabaeus, read-out: ED50 (the source's name)

| Compound | CC50 |
| --- | --- |
| c1cncc(Oc2ccc(OCCOC3CCCCO3)cc2)c1 (stereo not given) | > 50 µM |
| COc1ccc(Oc2ccc(OCCSC#N)cc2)cc1 | > 100 µM |
| N#CSCCOc1ccc(Oc2ccccc2)cc1 | > 50 µM |
| N#CSCCOc1ccc(Oc2cccnc2)cc1 | > 50 µM |
| COc1cccc(Oc2ccc(OCCSC#N)cc2)c1 | > 50 µM |
| COc1ccc(Oc2cccc(OCCSC#N)c2)cc1 | > 50 µM |
| N#CSCCOc1ccc(Oc2cccc([N+](=O)[O-])c2)cc1 | > 50 µM |
| O=[N+]([O-])c1cccc(Oc2ccc(OCCOC3CCCCO3)cc2)c1 (stereo not given) | > 50 µM |
| N#CSCCOc1cccc(Oc2ccccc2)c1 | > 50 µM |

Test system: not listed separately
Experiment: Non-competitive inhibition of mitochondrial Trypanosoma cruzi SQS
Settings: not given

| Compound | IC50 | Ki |
| --- | --- | --- |
| N#CSCCOc1ccc(Oc2ccccc2)cc1 | 0.129 µM | 0.129 µM |

Test system: Trypanosoma cruzi
Experiment: Antiparasitic activity against Trypanosoma cruzi EP epimastigotes
Format: functional
Settings: not given

| Compound | MIC |
| --- | --- |
| N#CSCCOc1ccc(Oc2ccccc2)cc1 | 1 µM (≈ 0.271 µg/mL) |

Test system: Trypanosoma cruzi
Experiment: Antiparasitic activity against Trypanosoma cruzi amastigotes after 3 days by fluorescence assay
Format: functional
Settings: 72 h, read-out: ED50 (the source's name)
In short: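 Gamma-irradiated (2000 Rads) Vero cells, 3.4×10^4/well in RPMI with 10% FBS, were kept overnight at 35 °C, 7% CO2. […] Serial dilutions were added at 5 concentrations up to 20 or 25 µM, each in quadruplicate, with a benznidazole control. Fluorescence was read at day 3, and IC50 was derived by non-linear regression.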

| Compound | EC50 |
| --- | --- |
| c1cncc(Oc2ccc(OCCOC3CCCCO3)cc2)c1 (stereo not given) | > 10 µM |
| COc1ccc(Oc2ccc(OCCSC#N)cc2)cc1 | 6.1 µM |
| N#CSCCOc1ccc(Oc2ccccc2)cc1 | 5 µM |
| N#CSCCOc1ccc(Oc2cccnc2)cc1 | 7.4 µM |
| O=C(Cn1ccnc1[N+](=O)[O-])NCc1ccccc1 [BENZNIDAZOLE] | 1.75 µM |
| COc1cccc(Oc2ccc(OCCSC#N)cc2)c1 | 4.5 µM |
| COc1ccc(Oc2cccc(OCCSC#N)c2)cc1 | 10.1 µM |
| N#CSCCOc1ccc(Oc2cccc([N+](=O)[O-])c2)cc1 | 5.2 µM |
| O=[N+]([O-])c1cccc(Oc2ccc(OCCOC3CCCCO3)cc2)c1 (stereo not given) | > 10 µM |
| N#CSCCOc1cccc(Oc2ccccc2)c1 | 11.2 µM |
